From PubChem
FN deposition inh = fibronectin deposition inhibition. AH1F fibroblasts, Alexa488-fibronectin deposition fluorescence, overnight. inhibition, % at 12.6 µM. 0.086% of 350,000 active. AID 743247;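 active = mean inhibition across replicates of 30% or more, regardless of how many single replicates reach that level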
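Assay system: AH1F fibroblasts assembling fluorescent fibronectin matrix; Amount: 10000 AH1F cells per well; Buffer or medium: DMEM, 2% serum; Probe or stimulus: Alexa488-fibronectin, 24 nM final in well; Doses: single compound dose, delivered by pin transfer; Incubation: 1 h adhesion, overnight exposure; Measured by: fluorescence 485/525 nm; Read-out: fibronectin deposition inhibition.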
PAX8 reporter = PAX8 transcriptional activity inhibition | RMG-I TPO-luciferase reporter, SteadyGlo, 24 h | inhibition, % at 12.6 µM | 1.2% of 360,000 active | AID 652154;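 active = mean replicate inhibition at least 60% with every replicate also reaching 60%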;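 also: luciferase light reporting Pax8 driven TPO promoter activity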
RAD52 inh = RAD52 (human) annealing inhibition; inhibition, % at 18.7 µM; AID 651710; P43351; 0.46% of 360,000 active; recombinant RAD52 DNA annealing, FRET fluorescence;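 active = every replicate showing at least 50% inhibition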
Target sequence (P43351 whole entry, looked up): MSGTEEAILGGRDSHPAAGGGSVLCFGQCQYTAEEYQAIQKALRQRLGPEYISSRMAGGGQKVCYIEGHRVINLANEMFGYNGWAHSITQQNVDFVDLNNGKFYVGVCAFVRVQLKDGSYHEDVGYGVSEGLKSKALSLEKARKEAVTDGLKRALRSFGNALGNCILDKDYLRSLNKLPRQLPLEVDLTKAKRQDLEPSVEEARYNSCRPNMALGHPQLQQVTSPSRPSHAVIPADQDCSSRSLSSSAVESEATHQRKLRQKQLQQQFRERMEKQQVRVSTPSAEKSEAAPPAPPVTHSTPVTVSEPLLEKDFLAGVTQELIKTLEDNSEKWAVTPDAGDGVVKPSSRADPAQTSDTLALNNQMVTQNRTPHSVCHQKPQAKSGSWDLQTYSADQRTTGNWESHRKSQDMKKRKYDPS
RAD54 branch = blocks human RAD54 Holliday junction branch migration; Q92698; FAM/BHQ fluorescence; inhibition, % at 10.4 µM; 0.14% of 360,000 active; AID 602329;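 active = mean normalized replicate activity at least 40 and at least half of replicates scoring 40 or more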;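 also: inhibitors cause a drop in the FAM fluorescence signal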
Of the large screens only hits and unclear results are named; the others gave an inactive call; ! = not active in a repeat. Compounds with a hit are over-represented: about 1.3% of the library has one in this group of screens.

Nc1c(Cl)ncnc1N/N=C/c1ccccn1	PAX8 reporter 67.0 (no result: RAD52 inh, RAD54 branch)
C[C@H](CO)N1C[C@H](C)[C@@H](CN(C)Cc2ccc(C(F)(F)F)cc2)OCCCC[C@H](C)Oc2ccc(NS(=O)(=O)c3ccc(F)cc3)cc2C1=O	PAX8 reporter 94
Cc1ccc(Nc2nc(N)nc(CC#N)n2)cc1	none (no result: FN deposition inh, PAX8 reporter, RAD52 inh)
CCCN(C(=O)c1cccc(S(=O)(=O)N2CCCc3ccccc32)c1)C1CCS(=O)(=O)C1 (centres undefined)	none
O=C1C=CC(=C(c2ccc(O)cc2)c2ccc(O)cc2)C=C1	PAX8 reporter 105.8
COc1cccc(S(=O)(=O)N2CCCCN3[C@@H](CO)[C@@H](c4ccc(C#CCC(C)C)cc4)[C@@H]3C2)c1	PAX8 reporter 86.1
O=C(Nc1ccccc1C(=O)N1CCCC1)C1COc2ccccc2O1 (centres undefined)	none (no result: RAD54 branch)
OC[C@@H]1Nc2ccc(C#Cc3ccccc3)cc2[C@@H]2[C@H]1CCN2Cc1nccs1	RAD52 inh 59 (no result: PAX8 reporter, RAD54 branch)
Cc1cccc2c(C(=O)O)cc(-c3cccnc3)nc12	PAX8 reporter 66.4
N#CC(=C1C=C(Br)C(=NO)C=C1Cl)c1ccc(Cl)cc1	none (no result: RAD54 branch)
O=S(=O)(Nc1cc(Sc2cccc3cccnc23)c(O)c2ccccc12)c1ccccc1	PAX8 reporter 105 (no result: RAD54 branch)
Cc1cc(=O)oc2c(CN(CC(C)C)CC(C)C)c(O)ccc12	none (no result: RAD52 inh, RAD54 branch)
c1ccc(Nc2ccccc2)cc1	none
C[C@H]1CCCCO[C@H](CN(C)Cc2ccc(C(F)(F)F)cc2)[C@@H](C)CN([C@@H](C)CO)C(=O)c2cc(NC(=O)c3ccccc3)ccc2O1	PAX8 reporter 84.6 (no result: FN deposition inh)
COc1ccc(S(=O)(=O)N2CCCCN3[C@H](C2)[C@H](c2ccc(C#CC(C)C)cc2)[C@@H]3CO)cc1	PAX8 reporter 102.4 (no result: FN deposition inh)
CC(C)(C)[C@@H]1C=C(C(=O)NC2CC2)O[C@H](OCc2ccc(CO)cc2)C1	none
CC1Cc2ccccc2N1C(=O)Cn1c(=O)cc(O)c2ccccc21 (centres undefined)	none (no result: PAX8 reporter, RAD52 inh)
O=C(CSc1nc2c(cnn2-c2cccc(Cl)c2)c(=O)[nH]1)NCC1CCCO1 (centres undefined)	none
CCNC(=O)C[C@@H]1CC[C@@H]2[C@H](COC[C@H](O)CN2C(=O)Nc2ccc(Cl)c(Cl)c2)O1	none
COc1cccc(S(=O)(=O)Nc2ccc3c(c2)[C@H]2C[C@@H](CC(=O)NC4CCCCC4)O[C@H](CO)[C@H]2O3)c1	RAD52 inh 66.9 (no result: FN deposition inh)
C[C@@H]1CCCCO[C@@H](CN(C)C(=O)Nc2ccc(C(F)(F)F)cc2)[C@H](C)CN([C@@H](C)CO)C(=O)c2cc(NC(=O)c3ccncc3)ccc2O1	none
COc1ccc(C#Cc2ccc3c(c2)[C@H]2[C@H](CCN2C(=O)c2ccncc2)[C@@H](CO)N3)cc1	RAD52 inh 51 (no result: PAX8 reporter, RAD54 branch)
C=C1C(=O)c2sccc2C(c2ccc(OC)c(OC)c2)C1COC(C)=O (centres undefined)	PAX8 reporter 115 (no result: RAD54 branch)
C[C@@H]1CCCCO[C@H](CN(C)S(=O)(=O)c2ccc(F)cc2)[C@H](C)CN([C@H](C)CO)C(=O)c2cc(NS(=O)(=O)c3cn(C)cn3)ccc2O1	none
Cn1c(=N)n(CC(=O)c2ccc(Br)s2)c2ccccc21	none (no result: FN deposition inh, PAX8 reporter, RAD52 inh)
Cc1noc(C)c1S(=O)(=O)Nc1ccc2c(c1)C(=O)N([C@@H](C)CO)C[C@H](C)[C@@H](CN(C)Cc1ccc(C(F)(F)F)cc1)OCCCC[C@H](C)O2	PAX8 reporter 71! (no result: FN deposition inh)
O=c1[nH]c(=O)n(Cc2ccc(Oc3ccccc3)cc2)cc1Br	none (no result: RAD54 branch)
CCOc1ccccc1CNC(=O)CCn1ccc2cc(S(=O)(=O)N3CCCCC3)ccc21	none
CC(C)NC(=O)Nc1cccc2c1O[C@H](CN(C)S(C)(=O)=O)[C@H](C)CN(C)C2=O	none (no result: PAX8 reporter, RAD52 inh, RAD54 branch)
COC(=O)c1c(NC(=O)c2ccc(C)cc2)sc(Cc2ccccc2)c1C	none (no result: RAD52 inh)
CC1(C)N=C(N)N=C(N)N1c1ccc(OCCCOc2ccccc2)c(Cl)c1	PAX8 reporter 71
CC(C)Oc1ccc(C(=O)Nc2nc3ccccc3[nH]2)cc1	PAX8 reporter 68
CC[N+]1=C(C)C(C)(C)c2cc(C)ccc21	PAX8 reporter 96
C=C1C(=O)O[C@@H]2[C@H]3O[C@]3(C)CC/C=C(\C)CC[C@@H]12	PAX8 reporter 101
COC1OC(COC(=O)c2ccccc2)C(OC(=O)c2ccccc2)C1OC(=O)c1ccccc1 (centres undefined)	none
CC(C)(C=O)C1=CC(=O)c2ccccc2C1=O	PAX8 reporter 64.7 (no result: RAD54 branch)
C[C@H](O)C#Cc1cnc2c(c1)C(=O)N([C@H](C)CO)C[C@@H](C)[C@@H](CN(C)Cc1ccc(-c3ccccc3)cc1)O2	PAX8 reporter 65
Nc1nccc(-c2ccc(-n3cnc4ccccc43)cc2)n1	none (no result: RAD54 branch)
Cc1cc(C(C)(C)C)cc(S(=O)(=O)Nc2ccc(O)c(C(=O)O)c2)c1C	none (no result: PAX8 reporter, RAD52 inh, RAD54 branch)
Cc1ccc2c(CSc3nc4ccccc4c(=O)n3CCCO)cc(=O)oc2c1C	none (no result: FN deposition inh, PAX8 reporter, RAD52 inh)
CCOc1ccc(/C(O)=C2/C(=O)C(=O)N(CCOCCO)C2c2ccc(F)cc2)cc1 (centres undefined)	none (no result: FN deposition inh, PAX8 reporter, RAD52 inh)
O=C(COC(=O)c1cc([N+](=O)[O-])ccc1N1CCOCC1)Nc1ccc(Cl)cn1	PAX8 reporter 61 (no result: FN deposition inh)
COc1ccc(Cn2c(SCc3ccc(C)cc3)nc3cc(OC)c(OC)cc3c2=N)cc1Cl	PAX8 reporter 109.3 (no result: RAD52 inh)
CC1(C)N=C(N)N=C(N)N1c1ccc(OCC(=O)Nc2ccccc2)c(Cl)c1	none (no result: FN deposition inh, RAD54 branch)
COc1cccc(S(=O)(=O)Nc2ccc3c(c2)[C@@H]2C[C@@H](CC(=O)NCc4ccc(Cl)cc4)O[C@@H](CO)[C@@H]2O3)c1	PAX8 reporter 75.1!
CCOC(=O)c1c2c([nH]c(=S)c1C#N)CCCC2	none
C[C@@H]1CN([C@@H](C)CO)C(=O)Cc2cc(NC(=O)CCCN(C)C)ccc2O[C@H]1CN(C)Cc1ccc(C(=O)Nc2ccccc2N)cc1	RAD52 inh 83 (no result: FN deposition inh, RAD54 branch)
O=C(c1cc(S(=O)(=O)N2CCC3(CC2)OCCO3)ccc1F)N1CCCCC1	none (no result: RAD54 branch)
COc1ccc(CN2[C@H](CO)[C@H]3c4ccccc4NC[C@H]32)cc1	PAX8 reporter 96
Cc1ccc(S(=O)(=O)Nc2ccc3c(c2)C(=O)N([C@@H](C)CO)C[C@H](C)[C@H](CN(C)S(=O)(=O)c2ccc(F)cc2)OCCCC[C@H](C)O3)cc1	none (no result: FN deposition inh)
